Tests used:
SK-BR-3 = assay: Cytotoxicity against human SKBR3 cells after 48 hrs by SRB assay; assay type: functional; settings: SK-BR-3, 48 h; for CC50: read-out: LC50 (the source's name)
Outline: (§1)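 Cells grown in RPMI 1640 with 10% FBS and penicillin/streptomycin at 37 °C and 5% CO₂, trypsinized, then seeded at 5 × 10³/well. After 18 h drug-free attachment, samples in DMSO/EtOH/PBS (0.5:0.5:99) were added for 48 h continuous exposure. Cells were fixed with cold TCA (1 h, 4 °C) and stained with SRB (10 min). Tris-solubilized stain read at 490 nm. Triplicate wells, mean ± SD; GI₅₀ derived.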

[1] = Cytotoxicity against human IGROV cells after 48 hrs by SRB assay; assay type: functional; settings: for CC50: read-out: LC50 (the source's name); outline: as §1
SK-MEL-28 = assay: Cytotoxicity against human SK-MEL-28 cells after 48 hrs by SRB assay; assay type: functional, cell-based; settings: Homo sapiens, SK-MEL-28, 48 h; for CC50: read-out: LC50 (the source's name); outline: as §1
HeLa = assay: Cytotoxicity against human HeLa cells after 48 hrs by SRB assay; assay type: functional; settings: for CC50: read-out: LC50 (the source's name); outline: as §1
HT-29 = assay: Cytotoxicity against human HT29 cells after 48 hrs by SRB assay; assay type: functional, cell-based; settings: Homo sapiens, HT-29, 48 h; for CC50: read-out: LC50 (the source's name); outline: as §1
K562 = assay: Cytotoxicity against human K562 cells after 48 hrs by SRB assay; assay type: functional; settings: K562, 48 h; for CC50: read-out: LC50 (the source's name); outline: as §1
PANC-1 = assay: Cytotoxicity against human PANC1 cells after 48 hrs by SRB assay; assay type: functional; settings: PANC-1, 48 h; for CC50: read-out: LC50 (the source's name); outline: as §1
[2] = Cytotoxicity against human HeLa-APL cells after 48 hrs by SRB assay; assay type: functional; outline: as §1
LoVo [3] = assay: Cytotoxicity against human LoVo cells after 48 hrs by SRB assay; assay type: functional; settings: for CC50: read-out: LC50 (the source's name)
A549 = assay: Cytotoxicity against human A549 cells after 48 hrs by SRB assay; assay type: functional, cell-based; settings: Homo sapiens, A549, 48 h; outline: as §1
[4] = Cytotoxicity against human IGROV-ET cells after 48 hrs by SRB assay; assay type: functional; settings: for CC50: read-out: LC50 (the source's name); outline: as §1
LoVo [5] = assay: Cytotoxicity against human doxorubicin resistant LoVo cells after 48 hrs by SRB assay; assay type: functional; settings: for CC50: read-out: LC50 (the source's name); outline: as §1
DU-145 = assay: Cytotoxicity against human DU145 cells after 48 hrs by SRB assay; assay type: functional, cell-based; settings: Homo sapiens, DU-145, 48 h; for CC50: read-out: LC50 (the source's name); outline: as §1

C/C=C1\NC(=O)[C@H](c2ccccc2)NC(=O)[C@@H](C(C)C)NC(=O)[C@@H]([C@H](C)CC)NC(=O)[C@H](NC(=O)[C@H](NC(=O)[C@H](CCCN)NC(=O)[C@H]2CCCN2C(=O)[C@H](NC(=O)[C@@H](NC(=O)[C@@H](NC(=O)[C@H](NC(=O)CCCC(C)C)C(C)C)[C@@H](C)O)C(C)C)C(C)C)[C@H](C)CC)[C@H](C)OC(=O)[C@H](C(C)C)NC1=O
TGI (SK-BR-3): 386 nM | GI50 (SK-BR-3; read-out: GI50): 438 nM | CC50 (SK-BR-3): 360 nM | GI50 [1]: 720 nM | GI50 ([1]; read-out: GI50): 503 nM | CC50 [1]: 498 nM | TGI (SK-MEL-28): 1110 nM | GI50 (SK-MEL-28; read-out: GI50): 1110 nM | CC50 (SK-MEL-28): 1110 nM | CC50 (HeLa): 903 nM | CC50 (HT-29): 416 nM | GI50 (K562): 1810 nM | TGI (K562): 1810 nM | CC50 (K562): 1810 nM | GI50 (PANC-1): 1660 nM | TGI (PANC-1): 1660 nM | CC50 (PANC-1): 1660 nM | LC50 (concentration giving 50% net cell kill) [2]: 912 nM | GI50 (LoVo [3]): 417 nM | TGI (LoVo [3]): 533 nM | CC50 (LoVo [3]): 341 nM | LC50 (A549): 1090 nM | TGI (A549): 1090 nM | GI50 (A549; read-out: GI50): 1090 nM | GI50 [4]: 797 nM | GI50 ([4]; read-out: GI50): 806 nM | CC50 [4]: 536 nM | GI50 (LoVo [5]): 409 nM | CC50 (LoVo [5]): 333 nM | GI50 (DU-145): 872 nM | GI50 (DU-145; read-out: GI50): 872 nM | CC50 (DU-145): 872 nM

C/C=C1\NC(=O)[C@H](Cc2ccc(F)c(F)c2)NC(=O)[C@@H](C(C)C)NC(=O)[C@@H]([C@H](C)CC)NC(=O)[C@H](NC(=O)[C@H](NC(=O)[C@H](CCCN)NC(=O)[C@H]2CCCN2C(=O)[C@H](NC(=O)[C@@H](NC(=O)[C@@H](NC(=O)[C@H](NC(=O)CCCC(C)C)C(C)C)[C@@H](C)O)C(C)C)C(C)C)[C@H](C)CC)[C@H](C)OC(=O)[C@H](C(C)C)NC1=O
GI50 (SK-BR-3): 31.9 nM | GI50 (SK-BR-3; read-out: GI50): 30 nM | CC50 (SK-BR-3): 134 nM | GI50 [1]: 86.8 nM | GI50 ([1]; read-out: GI50): 37.9 nM | CC50 [1]: 156 nM | GI50 (SK-MEL-28): 203 nM | GI50 (SK-MEL-28; read-out: GI50): 128 nM | CC50 (SK-MEL-28): 323 nM | GI50 (HeLa): 98.1 nM | TGI (HeLa): 177 nM | CC50 (HeLa): 466 nM | GI50 (HT-29): 30.4 nM | TGI (HT-29): 28.7 nM | CC50 (HT-29): 90.4 nM | GI50 (K562): 732 nM | TGI (K562): 1090 nM | CC50 (K562): 1610 nM | GI50 (PANC-1): 575 nM | TGI (PANC-1): 979 nM | CC50 (PANC-1): 1650 nM | GI50 [2]: 155 nM | LC50 (concentration giving 50% net cell kill) [2]: 271 nM | TGI [2]: 166 nM | GI50 (LoVo [3]): 12.8 nM | TGI (LoVo [3]): 21.2 nM | CC50 (LoVo [3]): 25.9 nM | GI50 (A549): 293 nM | LC50 (A549): 968 nM | GI50 (A549; read-out: GI50): 137 nM | TGI [4]: 76.7 nM | GI50 ([4]; read-out: GI50): 47 nM | CC50 [4]: 515 nM | GI50 (LoVo [5]): 18.4 nM | TGI (LoVo [5]): 20.5 nM | CC50 (LoVo [5]): 52.8 nM | GI50 (DU-145): 131 nM | GI50 (DU-145; read-out: GI50): 43 nM | CC50 (DU-145): 243 nM

C/C=C1\NC(=O)[C@H](Cc2ccc3ccccc3c2)NC(=O)[C@@H](C(C)C)NC(=O)[C@@H]([C@H](C)CC)NC(=O)[C@H](NC(=O)[C@H](NC(=O)[C@H](CCCN)NC(=O)[C@H]2CCCN2C(=O)[C@H](NC(=O)[C@@H](NC(=O)[C@@H](NC(=O)[C@H](NC(=O)CCCC(C)C)C(C)C)[C@@H](C)O)C(C)C)C(C)C)[C@H](C)CC)[C@H](C)OC(=O)[C@H](C(C)C)NC1=O
GI50 (SK-BR-3): 18.8 nM | GI50 (SK-BR-3; read-out: GI50): 21.7 nM | CC50 (SK-BR-3): 32.7 nM | GI50 [1]: 37.2 nM | GI50 ([1]; read-out: GI50): 27.3 nM | CC50 [1]: 44.3 nM | GI50 (SK-MEL-28): 213 nM | GI50 (SK-MEL-28; read-out: GI50): 135 nM | CC50 (SK-MEL-28): 339 nM | GI50 (HeLa): 71.6 nM | TGI (HeLa): 94.6 nM | CC50 (HeLa): 220 nM | GI50 (HT-29): 37.9 nM | TGI (HT-29): 39.1 nM | CC50 (HT-29): 60.9 nM | GI50 (K562): 287 nM | TGI (K562): 679 nM | CC50 (K562): 1320 nM | GI50 (PANC-1): 606 nM | TGI (PANC-1): 909 nM | CC50 (PANC-1): 1370 nM | GI50 [2]: 77.5 nM | LC50 (concentration giving 50% net cell kill) [2]: 205 nM | TGI [2]: 91.7 nM | TGI (LoVo [3]): 22.9 nM | CC50 (LoVo [3]): 34.4 nM | GI50 (A549): 194 nM | LC50 (A549): 343 nM | GI50 (A549; read-out: GI50): 110 nM | TGI [4]: 60.4 nM | GI50 ([4]; read-out: GI50): 46.4 nM | CC50 [4]: 120 nM | GI50 (LoVo [5]): 29.5 nM | TGI (LoVo [5]): 29 nM | CC50 (LoVo [5]): 148 nM | GI50 (DU-145): 116 nM | GI50 (DU-145; read-out: GI50): 50.9 nM | CC50 (DU-145): 224 nM

C/C=C1\NC(=O)[C@H](Cc2ccc(-c3ccccc3)cc2)NC(=O)[C@@H](C(C)C)NC(=O)[C@@H]([C@H](C)CC)NC(=O)[C@H](NC(=O)[C@H](NC(=O)[C@H](CCCN)NC(=O)[C@H]2CCCN2C(=O)[C@H](NC(=O)[C@@H](NC(=O)[C@@H](NC(=O)[C@H](NC(=O)CCCC(C)C)C(C)C)[C@@H](C)O)C(C)C)C(C)C)[C@H](C)CC)[C@H](C)OC(=O)[C@H](C(C)C)NC1=O
TGI (SK-BR-3): 183 nM | GI50 (SK-BR-3; read-out: GI50): 68.9 nM | CC50 (SK-BR-3): 968 nM | GI50 [1]: 159 nM | GI50 ([1]; read-out: GI50): 253 nM | CC50 [1]: 564 nM | GI50 (SK-MEL-28): 214 nM | GI50 (SK-MEL-28; read-out: GI50): 190 nM | CC50 (SK-MEL-28): 644 nM | GI50 (HeLa): 220 nM | TGI (HeLa): 372 nM | CC50 (HeLa): 812 nM | GI50 (HT-29): 214 nM | TGI (HT-29): 187 nM | CC50 (HT-29): 516 nM | CC50 (K562): 1420 nM | GI50 (PANC-1): 1240 nM | TGI (PANC-1): 1330 nM | CC50 (PANC-1): 1400 nM | GI50 [2]: 482 nM | LC50 (concentration giving 50% net cell kill) [2]: 1120 nM | TGI [2]: 762 nM | GI50 (LoVo [3]): 184 nM | TGI (LoVo [3]): 268 nM | CC50 (LoVo [3]): 317 nM | LC50 (A549): 947 nM | TGI (A549): 56.6 nM | GI50 (A549; read-out: GI50): 52.1 nM | GI50 [4]: 230 nM | GI50 ([4]; read-out: GI50): 134 nM | CC50 [4]: 536 nM | GI50 (LoVo [5]): 177 nM | TGI (LoVo [5]): 239 nM | CC50 (LoVo [5]): 284 nM | GI50 (DU-145): 146 nM | GI50 (DU-145; read-out: GI50): 166 nM | CC50 (DU-145): 129 nM
